Experimental data published in ChEMBL document CHEMBL4011649 (J Med Chem, 2017).
Calls of active or inactive are those of the source. The calls are words filed in the database; no cut-off is given here.

Columns and labels:
Mus musculus [1] = assay: Toxicity in C57BL/6J mouse assessed as reduction in baseline locomotive activity at 3 mg/kg, ip after 15 mins; format: organism-based; details: in vivo
Mus musculus [2] = assay: Antipsychotic activity in AMPH-induced hyperactivity C57BL/6J mouse model assessed as reduction in amphetamine-induced hyper-locomotion at 3 mg/kg, ip preincubated for 15 mins followed by AMPH addition measured after 90 mins; format: functional, organism-based
Mus musculus [3] = assay: Antipsychotic activity in PCP-induced hyperactivity C57BL/6J mouse model assessed as reduction in PCP-induced hyper-locomotion at 3 mg/kg, ip preincubated for 15 mins followed by PCP addition measured after 60 mins; format: functional, organism-based
In short: (§1)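 Male C57BL/6J mice, 9–10 weeks old. […] PCP 5 mg/kg followed, with activity recorded a further 60 min. Read-out was total distance from infrared beam breaks, analysed by one-way ANOVA.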

[4] = molecular target: Voltage-gated inwardly rectifying potassium channel KCNH2 (Homo sapiens, UniProt Q12809); assay: Inhibition of human ERG expressed in CHO cells by automated patch-clamp assay; format: cell-based
In short: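 Read-out is an IC50 in µM for hERG inhibition, measured by automated patch-clamp on CHO cells.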

[5] = molecular target: T1, 5-hydroxytryptamine receptor 2B (Homo sapiens, UniProt P41595); assay: Agonist activity at human 5-HT2B receptor expressed in Flp-IN HEK293 cells assessed as induction of calcium flux up to 10 uM measured every second for 5 mins by Fluo-4 dye based FLIPR assay; format: cell-based; details: hek293, 5 min
[6] = molecular target: T1, 5-hydroxytryptamine receptor 2B; assay: Displacement of [3H]-LSD from human 5-HT2B receptor expressed in HEKT cells after 90 mins by scintillation counting method; format: cell-based
Mus musculus [7] = assay: Toxicity in C57BL/6J mouse assessed as reduction in baseline locomotive activity at 10 to 20 mg/kg, ip after 15 mins; format: organism-based; details: in vivo
Mus musculus [8] = assay: Antipsychotic activity in AMPH-induced hyperactivity C57BL/6J mouse model assessed as reduction in amphetamine-induced hyper-locomotion at 20 mg/kg, ip preincubated for 15 mins followed by AMPH addition measured after 90 mins; format: functional, organism-based
Mus musculus [9] = assay: Antipsychotic activity in AMPH-induced hyperactivity C57BL/6J mouse model assessed as reduction in amphetamine-induced hyper-locomotion at 10 mg/kg, ip preincubated for 15 mins followed by AMPH addition measured after 90 mins; format: functional, organism-based
Mus musculus [10] = assay: Antipsychotic activity in PCP-induced hyperactivity C57BL/6J mouse model assessed as reduction in PCP-induced hyper-locomotion at 10 to 20 mg/kg, ip preincubated for 15 mins followed by PCP addition measured after 60 mins; format: functional, organism-based; in short: as §1
[11] = molecular target: T2, 5-hydroxytryptamine receptor 2C (Homo sapiens) (UniProt P28335); assay: Agonist activity at human 5-HT2C-INI receptor isoform expressed in Flp-IN HEK293 cells assessed as induction of Gq-mediated calcium flux measured every second for 5 mins by Fluo-4 dye based FLIPR assay relative to serotonin; format: functional, cell-based
T2 sequence (whole entry): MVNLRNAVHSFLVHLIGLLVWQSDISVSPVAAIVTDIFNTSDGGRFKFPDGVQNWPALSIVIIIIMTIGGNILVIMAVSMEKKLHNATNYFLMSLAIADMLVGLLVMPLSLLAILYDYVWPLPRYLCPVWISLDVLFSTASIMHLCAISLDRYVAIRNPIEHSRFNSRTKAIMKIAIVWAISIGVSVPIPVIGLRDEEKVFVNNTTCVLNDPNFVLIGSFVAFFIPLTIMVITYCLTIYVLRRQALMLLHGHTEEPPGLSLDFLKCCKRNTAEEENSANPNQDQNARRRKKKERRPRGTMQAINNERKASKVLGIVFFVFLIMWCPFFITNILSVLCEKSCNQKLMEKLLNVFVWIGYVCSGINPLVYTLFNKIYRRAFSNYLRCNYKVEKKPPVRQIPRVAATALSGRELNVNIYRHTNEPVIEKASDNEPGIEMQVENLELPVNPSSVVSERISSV

5-HT2A receptor [12] = molecular target: 5-HT2A receptor (Homo sapiens, UniProt P28223); assay: Agonist activity at human 5-HT2A receptor expressed in Flp-IN HEK293 cells assessed as induction of calcium flux measured every second for 5 mins by Fluo-4 dye based FLIPR assay relative to serotonin; format: cell-based; details: Flp-IN HEK293 cells expressing human 5-HT2A receptor
[13] = molecular target: T2, 5-hydroxytryptamine receptor 2C (Homo sapiens); assay: Agonist activity at tTA containing TEV cleavage site-fused 5-HT2C-INI receptor isoform (unknown origin) expressed in TEV-fused beta-arrestin2 expressing HEK cells assessed as induction of beta-arrestin2 recruitment after 20 hrs by Tango assay relative to serotonin; format: cell-based
In short: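 HTLA cells (HEK cells with TEV-fused β-arrestin-2 and tTA-driven luciferase) transfected with tTA-fused 5-HT2C-INI receptor carrying a TEV site. Luminescence read after 20 min lysis at room temperature. Normalized to % 5-HT and fitted sigmoidally. NA means no activity up to 10 μM. Mean of n = 3.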

CYP1A2 = molecular target: T3, CYP1A2 (Homo sapiens, UniProt P05177); assay: in vitro; details: liver microsomes, probe phenacetin
T3 sequence (P05177 whole entry): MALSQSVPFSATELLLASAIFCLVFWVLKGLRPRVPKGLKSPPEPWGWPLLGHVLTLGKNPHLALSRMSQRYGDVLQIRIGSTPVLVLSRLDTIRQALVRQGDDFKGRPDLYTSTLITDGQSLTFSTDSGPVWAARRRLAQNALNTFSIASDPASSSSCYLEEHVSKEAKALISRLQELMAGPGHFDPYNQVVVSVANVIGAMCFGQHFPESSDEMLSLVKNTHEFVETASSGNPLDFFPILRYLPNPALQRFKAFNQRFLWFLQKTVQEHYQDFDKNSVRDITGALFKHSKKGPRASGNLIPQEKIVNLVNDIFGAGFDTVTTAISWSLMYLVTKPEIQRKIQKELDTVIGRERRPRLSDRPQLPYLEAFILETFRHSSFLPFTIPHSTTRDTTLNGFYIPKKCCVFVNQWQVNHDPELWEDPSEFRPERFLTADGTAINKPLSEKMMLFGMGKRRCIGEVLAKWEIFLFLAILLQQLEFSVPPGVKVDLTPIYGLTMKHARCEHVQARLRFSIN

CYP2C9 = CYP2C9 (Homo sapiens, UniProt P11712); assay: in vitro; details: liver microsomes, probe tolbutamide
CYP2D6 = CYP2D6 (Homo sapiens, UniProt P10635); assay: in vitro; details: liver microsomes, probe dextromethorphan
CYP3A4 = CYP3A4 (Homo sapiens, UniProt P08684); assay: in vitro; details: liver microsomes, probe midazolam
[14] = molecular target: T4, 5-hydroxytryptamine receptor 2C (Rattus norvegicus, UniProt P08909); assay: Agonist activity at rat 5-HT2C receptor expressed in African clawed frog oocytes assessed as increase in current amplitude; format: cell-based
T4 sequence (P08909 whole entry): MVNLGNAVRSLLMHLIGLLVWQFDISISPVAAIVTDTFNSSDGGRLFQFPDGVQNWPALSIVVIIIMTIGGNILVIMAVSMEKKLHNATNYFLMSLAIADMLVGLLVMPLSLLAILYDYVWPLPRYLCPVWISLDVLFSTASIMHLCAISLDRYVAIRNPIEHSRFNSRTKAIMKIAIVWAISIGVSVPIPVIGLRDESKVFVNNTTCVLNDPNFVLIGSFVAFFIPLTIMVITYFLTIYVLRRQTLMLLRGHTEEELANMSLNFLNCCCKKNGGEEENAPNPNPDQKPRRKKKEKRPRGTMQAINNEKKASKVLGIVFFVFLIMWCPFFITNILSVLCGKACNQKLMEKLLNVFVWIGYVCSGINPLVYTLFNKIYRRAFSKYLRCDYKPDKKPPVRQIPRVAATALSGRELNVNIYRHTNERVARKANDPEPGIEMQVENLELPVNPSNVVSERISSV

5-HT2A receptor [15] = molecular target: 5-HT2A receptor (Rattus norvegicus, UniProt P14842); assay: Agonist activity at rat 5-HT2A receptor expressed in African clawed frog oocytes assessed as increase in current amplitude relative to 5-HT; format: cell-based; details: African clawed frog oocytes expressing rat 5-HT2A receptor
Sequence of 5-HT2A receptor (Rattus norvegicus, UniProt P14842) (P14842 whole entry): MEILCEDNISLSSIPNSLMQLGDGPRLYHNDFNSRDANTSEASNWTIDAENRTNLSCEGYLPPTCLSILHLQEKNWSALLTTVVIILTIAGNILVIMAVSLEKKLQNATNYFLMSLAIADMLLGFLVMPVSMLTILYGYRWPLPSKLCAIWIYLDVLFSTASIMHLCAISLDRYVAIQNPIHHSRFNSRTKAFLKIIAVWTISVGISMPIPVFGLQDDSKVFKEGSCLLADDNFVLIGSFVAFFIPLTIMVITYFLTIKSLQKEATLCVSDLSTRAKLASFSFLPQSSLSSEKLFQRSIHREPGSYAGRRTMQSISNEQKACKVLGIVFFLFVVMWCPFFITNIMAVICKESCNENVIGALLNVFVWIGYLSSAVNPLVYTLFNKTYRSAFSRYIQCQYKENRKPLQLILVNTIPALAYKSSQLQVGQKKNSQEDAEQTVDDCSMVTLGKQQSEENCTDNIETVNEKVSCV

T1 sequence (P41595 whole entry): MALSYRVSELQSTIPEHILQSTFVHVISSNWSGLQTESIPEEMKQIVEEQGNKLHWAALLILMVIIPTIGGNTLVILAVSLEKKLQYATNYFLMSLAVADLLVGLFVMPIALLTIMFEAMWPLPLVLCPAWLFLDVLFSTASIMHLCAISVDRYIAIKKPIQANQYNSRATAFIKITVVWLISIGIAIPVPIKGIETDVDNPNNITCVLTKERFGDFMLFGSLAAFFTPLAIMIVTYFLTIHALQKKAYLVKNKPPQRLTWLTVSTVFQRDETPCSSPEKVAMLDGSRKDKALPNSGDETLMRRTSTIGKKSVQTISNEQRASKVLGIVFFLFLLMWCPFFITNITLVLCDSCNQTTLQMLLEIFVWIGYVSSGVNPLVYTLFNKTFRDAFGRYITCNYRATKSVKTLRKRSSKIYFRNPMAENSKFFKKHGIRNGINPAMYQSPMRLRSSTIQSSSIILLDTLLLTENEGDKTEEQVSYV
Sequence of CYP2D6 (P10635 whole entry): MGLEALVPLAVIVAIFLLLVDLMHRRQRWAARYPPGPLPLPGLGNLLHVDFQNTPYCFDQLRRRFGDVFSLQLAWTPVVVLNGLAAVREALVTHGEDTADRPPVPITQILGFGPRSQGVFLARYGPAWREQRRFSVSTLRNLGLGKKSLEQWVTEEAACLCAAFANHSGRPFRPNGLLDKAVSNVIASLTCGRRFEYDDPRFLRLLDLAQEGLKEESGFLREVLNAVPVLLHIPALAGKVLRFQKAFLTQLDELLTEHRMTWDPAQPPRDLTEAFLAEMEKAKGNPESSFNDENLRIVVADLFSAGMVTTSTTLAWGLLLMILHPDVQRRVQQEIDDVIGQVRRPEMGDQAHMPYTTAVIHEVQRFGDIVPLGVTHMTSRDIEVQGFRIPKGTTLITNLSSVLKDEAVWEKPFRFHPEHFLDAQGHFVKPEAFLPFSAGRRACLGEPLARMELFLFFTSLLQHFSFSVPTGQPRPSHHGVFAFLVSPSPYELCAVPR
Sequence of CYP3A4 (P08684 whole entry): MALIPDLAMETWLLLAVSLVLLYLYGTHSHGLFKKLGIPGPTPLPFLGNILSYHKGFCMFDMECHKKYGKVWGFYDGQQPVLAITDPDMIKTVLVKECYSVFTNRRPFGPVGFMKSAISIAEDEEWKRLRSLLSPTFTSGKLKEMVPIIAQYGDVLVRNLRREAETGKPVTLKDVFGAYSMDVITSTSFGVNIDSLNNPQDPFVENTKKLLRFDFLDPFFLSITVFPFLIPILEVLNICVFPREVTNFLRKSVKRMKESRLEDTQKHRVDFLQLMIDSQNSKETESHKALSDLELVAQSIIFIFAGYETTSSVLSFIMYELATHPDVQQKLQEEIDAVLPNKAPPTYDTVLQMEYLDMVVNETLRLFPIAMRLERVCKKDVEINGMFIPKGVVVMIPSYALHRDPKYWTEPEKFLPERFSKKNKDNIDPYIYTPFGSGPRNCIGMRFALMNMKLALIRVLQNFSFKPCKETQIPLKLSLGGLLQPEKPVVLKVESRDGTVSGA
Sequence of Voltage-gated inwardly rectifying potassium channel KCNH2 (Q12809 whole entry): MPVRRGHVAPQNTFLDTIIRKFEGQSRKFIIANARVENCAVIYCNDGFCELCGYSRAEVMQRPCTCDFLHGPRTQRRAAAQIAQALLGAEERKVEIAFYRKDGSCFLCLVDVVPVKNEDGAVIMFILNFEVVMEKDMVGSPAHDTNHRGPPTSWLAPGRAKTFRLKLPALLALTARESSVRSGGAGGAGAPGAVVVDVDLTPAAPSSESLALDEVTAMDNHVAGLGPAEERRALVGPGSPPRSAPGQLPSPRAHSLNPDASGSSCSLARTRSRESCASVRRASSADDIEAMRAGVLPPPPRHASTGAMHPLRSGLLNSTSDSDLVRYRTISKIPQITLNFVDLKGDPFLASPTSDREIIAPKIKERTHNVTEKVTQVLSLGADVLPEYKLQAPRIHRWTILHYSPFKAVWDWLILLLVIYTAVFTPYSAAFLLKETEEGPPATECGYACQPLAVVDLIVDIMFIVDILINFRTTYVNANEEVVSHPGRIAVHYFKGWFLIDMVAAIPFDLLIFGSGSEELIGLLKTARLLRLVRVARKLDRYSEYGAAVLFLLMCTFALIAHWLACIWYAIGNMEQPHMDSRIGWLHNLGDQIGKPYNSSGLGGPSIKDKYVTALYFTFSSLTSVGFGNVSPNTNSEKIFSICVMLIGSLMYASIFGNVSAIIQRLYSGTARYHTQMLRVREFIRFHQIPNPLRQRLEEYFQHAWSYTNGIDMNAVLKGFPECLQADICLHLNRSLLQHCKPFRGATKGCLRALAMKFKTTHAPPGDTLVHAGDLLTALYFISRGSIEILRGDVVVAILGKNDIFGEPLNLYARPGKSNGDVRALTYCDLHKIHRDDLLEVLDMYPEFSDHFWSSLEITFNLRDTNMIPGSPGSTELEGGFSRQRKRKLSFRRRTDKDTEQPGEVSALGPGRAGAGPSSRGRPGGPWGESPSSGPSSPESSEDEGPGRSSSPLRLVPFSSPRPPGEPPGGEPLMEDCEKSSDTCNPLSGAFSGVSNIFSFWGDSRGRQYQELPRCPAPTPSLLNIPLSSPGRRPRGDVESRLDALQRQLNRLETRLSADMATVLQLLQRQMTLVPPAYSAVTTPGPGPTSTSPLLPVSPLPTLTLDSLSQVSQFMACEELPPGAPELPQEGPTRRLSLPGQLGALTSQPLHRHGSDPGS
Sequence of CYP2C9 (P11712 whole entry): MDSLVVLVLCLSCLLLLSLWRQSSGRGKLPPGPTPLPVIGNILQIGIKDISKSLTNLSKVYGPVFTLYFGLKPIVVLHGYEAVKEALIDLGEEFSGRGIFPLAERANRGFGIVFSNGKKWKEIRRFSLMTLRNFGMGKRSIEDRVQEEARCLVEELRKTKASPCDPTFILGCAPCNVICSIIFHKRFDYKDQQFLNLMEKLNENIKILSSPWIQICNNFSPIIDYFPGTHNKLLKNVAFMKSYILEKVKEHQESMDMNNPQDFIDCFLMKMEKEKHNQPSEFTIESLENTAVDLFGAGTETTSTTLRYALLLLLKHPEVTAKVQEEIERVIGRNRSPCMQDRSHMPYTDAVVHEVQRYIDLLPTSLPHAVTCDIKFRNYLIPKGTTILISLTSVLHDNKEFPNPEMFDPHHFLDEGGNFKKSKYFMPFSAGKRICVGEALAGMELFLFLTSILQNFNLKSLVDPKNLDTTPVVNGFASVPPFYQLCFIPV
Sequence of 5-HT2A receptor (Homo sapiens, UniProt P28223) (P28223 whole entry, the tested form may be a part, canonical isoform): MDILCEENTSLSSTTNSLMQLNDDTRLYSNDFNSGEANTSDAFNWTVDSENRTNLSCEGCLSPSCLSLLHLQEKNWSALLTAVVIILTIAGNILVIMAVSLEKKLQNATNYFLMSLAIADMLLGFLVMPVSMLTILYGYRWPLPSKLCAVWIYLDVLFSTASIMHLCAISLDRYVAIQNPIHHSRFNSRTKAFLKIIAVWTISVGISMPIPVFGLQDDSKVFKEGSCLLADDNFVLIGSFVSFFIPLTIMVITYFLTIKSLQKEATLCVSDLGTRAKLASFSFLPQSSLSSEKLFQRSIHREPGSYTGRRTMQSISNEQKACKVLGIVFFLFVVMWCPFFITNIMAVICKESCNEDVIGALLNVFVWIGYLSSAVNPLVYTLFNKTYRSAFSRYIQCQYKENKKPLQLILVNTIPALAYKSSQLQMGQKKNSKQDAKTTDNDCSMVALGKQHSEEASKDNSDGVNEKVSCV

Which Activity (Mus musculus [1]) does the source give for `C[C@H]1CNCCc2ccc(Cl)cc21` [LORCASERIN] here?
The Activity was “Toxic”.

What about the Activity (Mus musculus [2]) of the same molecule?
Its Activity is “Active”.

What about the Activity (Mus musculus [3]) of the same molecule?
The Activity was “inactive”.

What does the source list for `COc1ccccc1CNC[C@H]1C[C@@H]1c1cc(F)ccc1OC.Cl`?
IC50 [4]: 1400 nM; Activity [5]: Not Active; Ki [6]: 411 nM; Activity (Mus musculus [7]): Non-Toxic; Activity (Mus musculus [8]): Active; Activity (Mus musculus [9]): inactive; Activity (Mus musculus [10]): inactive; Emax [11]: 92%; Emax at 5 min (5-HT2A receptor [12]): 63%; Emax [13]: 43%; inhibition at 10 µM (CYP1A2): 20.5%; inhibition at 10 µM (CYP2C9): 9.3%; inhibition at 10 µM (CYP2D6): 68.9%; inhibition at 10 µM (CYP3A4): 85.6%

What does the source list for `COc1cc(CC(C)N)c(OC)cc1I` (centres undefined)?
EC50 [14]: 178 nM; Emax (5-HT2A receptor [15]): 46%
